Hits are enriched below; roughly 2.2% of the tested compounds scored in any of these assays.
PAD4 FP inh – inhibitors of human PAD4; Q9UM07; recombinant PAD4, RCA probe fluorescence polarization; inhibition, % at 6.36 µM; actives 0.41% (n = 330,000);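 active = percent inhibition above a cutoff equal to the mean of all tested compounds plus 3 SD, cut at about 15% in these data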;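 also: 0% = PAD4 with RCA probe and DMSO and 100% = probe without PAD4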
GSTO1 inh – blocks human GSTO1 in RBBP9 counter-screen | actives 1.1% (n = 300,000) | recombinant GSTO1, activity-based probe fluorescence polarization | inhibition, % at 5.96 µM;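 active = inhibition above the campaign mean inhibition plus 3 SD, cut at about 35% in these data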;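 also: 0% = GSTO1-1 with DMSO and 100% = wells lacking GSTO1-1 enzyme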
UBC13 inh – inhibitors of human UBC13 polyubiquitin chain formation; inhibition, % at 20 µM; P61088; actives 0.47% (n = 330,000); AID 485273; TR-FRET; in the data active = inhibition above about 45%, passing the limit was not always enough
Target sequence (P61088 whole entry, looked up): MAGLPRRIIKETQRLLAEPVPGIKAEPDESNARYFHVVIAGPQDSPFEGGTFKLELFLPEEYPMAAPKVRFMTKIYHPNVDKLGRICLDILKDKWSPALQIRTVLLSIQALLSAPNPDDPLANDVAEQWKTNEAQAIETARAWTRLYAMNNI
SUMO HTRF inh – blocks human SUMOylation mediated by UBC9; HTRF SUMOylation assay, SAE1/SAE2 + UBC9, in vitro; AID 2006; inhibition, % at 35 µM; actives 0.36% (n = 290,000); P63279; in the data active = inhibition above about 50%, passing the limit was not always enough
Target sequence (P63279 whole entry, looked up): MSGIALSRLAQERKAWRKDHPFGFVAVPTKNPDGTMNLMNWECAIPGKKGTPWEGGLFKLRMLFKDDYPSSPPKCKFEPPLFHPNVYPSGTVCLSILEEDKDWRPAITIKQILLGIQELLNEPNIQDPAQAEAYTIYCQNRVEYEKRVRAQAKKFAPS
Apaf1 inhib – inhibitors of human Apaf-1 apoptosome; inhibition, % at 20 µM; actives 0.71% (n = 330,000); O14727; reconstituted apoptosome caspase-3 activity, DEVD-Rh110 fluorescence; active = inhibition of at least 40% at 20 µM;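 also: plate controls were DMSO wells for no effect and DEVD-CHO caspase inhibitor wells for full effect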
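Material: reconstituted apoptosome with Apaf-1, cytochrome c, caspase-9, procaspase-3, dATP / Buffer or medium: pH 7.5 Hepes buffer with CHAPS, BSA, DTT / Also added: cytochrome c with DEVD-Rh110 / Schedule: compound with Apaf-1, dATP, procaspase-3 30 min, then 50 min reaction, room temperature / Technique: rhodamine 110 fluorescence at Ex 480/Em 540 nm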
Rin1-Abl PPI inh – inhibitors of human Rin1-Abl protein interaction; TR-FRET Rin1/Abl binding, biochemical; inhibition, % at 7.35 µM; actives 0.4% (n = 360,000); AID 588664; in the data active = inhibition above about 5%, passing the limit was not always enough
PAD4 FP conf – PAD4 (human) inhibition, confirmed; shares compounds with PAD4 FP inh; recombinant PAD4, RCA probe fluorescence polarization; inhibition, % at 6.36 µM; actives 28% (n = 1,200);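 active = mean inhibition across replicates above the hit cutoff set by the earlier primary screen, cut at about 15% in these data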;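 also: inhibitors block active-site labeling by the probe so polarization falls; 0% = PAD4 with probe and DMSO and 100% = probe without PAD4 enzyme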
* = called active by the depositor; x = no result shown.

SMILES	PAD4 FP inh	GSTO1 inh	UBC13 inh	SUMO HTRF inh	Apaf1 inhib	Rin1-Abl PPI inh	PAD4 FP conf
CCCC(=O)N(Cc1cc(=O)[nH]c2ccccc12)c1ccccc1	4	-6	4	-17	9	2	x
c1ccc(Nc2ccccc2Nc2ccccn2)nc1	30*	6	-10	69	-3	0	3
O=C(NC(=S)Nc1ccc(F)c([N+](=O)[O-])c1)c1ccccc1F	17*	11	8	19	7	-4	3
Fc1ccc(Cn2c(SCc3ccc(F)c(C(F)(F)F)c3)nnc2C(F)(F)F)cc1	23*	6	3	-41	21	3	-3
Cc1onc(C(=O)N2CCOCC2)c1[N+](=O)[O-]	22*	-1	-21	3	-9	4	19*
c1ccc(CCNc2nc(-c3ccncc3)nc3ccccc23)cc1	-2	-8	17	9	2	-2	x
CC(C(=O)O)C(=O)O	39*	0	-1	x	-12	0	1
N=c1ncn(C2OC(CO)C(O)C2O)c2nc(Br)[nH]c12 (configuration not stated)	x	x	x	x	x	3	x
CN1CCS/C1=C/C=C1/SC(=S)N(Cc2ccccc2)C1=O	49*	-10	x	4	x	-13	0
COc1cc2oc(=O)ccc2cc1[C@H](O)[C@@H](O)C(C)(C)O	45*	x	14	x	2	2	2
Cc1cc2nc3c(=O)[nH]c(=S)[nH]c3nc2cc1NC(=O)C(F)(F)F	41*	9	-90	60*	2	11	39*
COc1cc(/C=N/NC(=O)c2nc(-c3ccccc3)n(-c3ccccc3)n2)ccc1O	-2	-5	13	-13	10	4	x
CC(C)C(=O)N(c1ccc2oc(=O)sc2c1)S(=O)(=O)c1cccs1	15	17	-2	5	-2	0	x
Cc1nc2nc(C)c(NS(=O)(=O)c3ccc(Cl)s3)c(=O)n2[nH]1	-6	-11	0	-2	0	4	x
CC1CCC/C(=C\Nc2ccc(O)cc2)C1=O (configuration not stated)	28*	37*	0	47	34	-4	9
CN1Cc2c(N3CCOCC3)nc3sc(C#N)c(N)c3c2CC1(C)C	9	-3	-13	44	8	-6	x
CCCCCCSc1cccc(-c2nc3ccccn3c2NCc2ccccc2)c1	0	x	24	x	29	3	x
Cc1nn(-c2cccc(Cl)c2)c2c1C(c1ccncc1)C(C#N)=C(N)O2 (configuration not stated)	34*	7	-1	-31	16	1	6
Fc1ccccc1/C=N/Nc1nn[nH]n1	3	3	2	4	1	-2	x
CC(=O)Oc1ccc(N(C(C)=O)S(=O)(=O)c2ccc(C)cc2C)c2ccccc12	x	x	4	17	6	-4	x
CC(=O)C1=C(O)C(=O)N(CC(=O)O)C1c1ccccc1Cl (configuration not stated)	20*	1	-12	10	-6	-7	4
O=C(Oc1ccc(-c2cnc3ccccc3n2)cc1)c1ccco1	36*	1	-7	-8	-4	-5	35*
CC(=O)N1CCN(S(=O)(=O)c2cccc(C(=O)OCC(=O)N(CCC#N)c3ccc(F)cc3)c2)CC1	29*	x	-1	x	0	2	3
O=C(NCC(=O)N(c1cccc(F)c1)C(C(=O)NC1CCCC1)c1ccncc1)c1cccs1 (configuration not stated)	18*	0	3	23	3	6	0
CC(=O)C1=C(c2ccccc2)N(C(C)=O)n2c(C)nnc2S1	68*	6	-8	-9	22	-1	59*
O=C(CCc1nc2ccccc2c(=O)[nH]1)Nc1cccc(S(=O)(=O)N2CCCCC2)c1	-3	3	4	x	4	5	x
Cc1cc(C)c(C)c(S(=O)(=O)N2CCC(C(=O)N3CCCC3)CC2)c1C	58*	x	0	x	-4	5	-8
CCOC(=O)C1CCN(c2nc3ccccc3nc2C(C#N)C(=O)OC(C)C)CC1 (configuration not stated)	17*	3	-5	5	6	0	-13
CC(C)C[C@@H](CN1CCC[C@@H]1CN1C(=O)C(=O)NC[C@@H]1Cc1ccccc1)N1C[C@H](Cc2ccccc2)N(CC2CCCCCC2)C(=O)C1=O	x	x	x	x	x	-6	x

Screening results deposited in PubChem by several laboratories.
